According to ChEMBL document CHEMBL1147211, “Synthetic N-pyridinyl(methyl)-indol-3-ylpropanamides as new potential immunosuppressive agents” (Eur J Med Chem, 2007):
Calls of active or inactive are those of the source. No cut-off for these calls is given here.

Columns and labels:
Splenocyte [1] = test: (§1) Antiproliferative activity against ConA-stimulated mouse splenocytes at 90 uM after 72 hrs by MTT assay; assay type: functional
Procedure, shortened: (§2)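 Spleens pooled from two 8-week-old female C57BL/6 mice were homogenized in HBSS, and red cells were lysed with 20 mM Tris-HCl/140 mM NH4Cl. Cells were seeded at 1.5×10^5/well and stimulated with 1 ug/mL ConA plus compound in complete RPMI with 50 µM mercaptoethanol, at 37 °C and 5% CO2 for 72 h. Read-out was MTT for 4 h and OD at 570 nm, in sextuplicate. Inhibition was calculated as (OD control − OD treated)/OD control × 100.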

Splenocyte [2] = test: (§3) Antiproliferative activity against ConA-stimulated mouse splenocytes at 30 uM after 72 hrs by MTT assay; assay type: functional; procedure, shortened: as §2
[3] = as §1; assay type: functional; conditions: Splenocyte; procedure, shortened: as §2
[4] = as §3; assay type: functional; conditions: Splenocyte; procedure, shortened: as §2
Splenocyte [5] = test: Inhibition of mitogen dependent T cell proliferation in mouse splenocytes; assay type: functional, cell-based; procedure, shortened: as §2
[6] = Cytotoxicity assessed as cell viability of ConA-stimulated mouse splenocytes at 100 uM after 48 hrs by MTT assay
[7] = Antiproliferative activity against PHA-stimulated human peripheral blood lymphocytes assessed as [3H]thymidine uptake after 48 hrs; assay type: functional; conditions: PBL
Procedure, shortened: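 Human PBL from healthy donors were isolated by Ficoll-Hypaque and seeded at 1×10^5/well. They were stimulated with 0.3 µg/mL PHA plus compound (6.25–100 µM; DMSO stock diluted in complete RPMI) at 37 °C and 5% CO2 for 48 h. [3H]thymidine (1 µCi/well) was added for the last 6–8 h, and uptake was counted by beta counter, in sextuplicate. Values are mean ± SEM of three independent experiments.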

Mus musculus = test: Inhibition of DTH foot-pad swelling in orally dosed BALB/C mouse after 5 days; assay type: functional
Procedure, shortened: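 Female BALB/c mice, 8–9 weeks old and five per group, were primed i.v. with 5×10^6 SRBC in PBS. Compound in olive oil was given orally once daily for five days, from priming until challenge. On day 4, 3–4×10^8 SRBC were injected into the right hind footpad and PBS into the left. Footpad swelling difference was measured 24 h later, and inhibition was expressed relative to control mice.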

| Compound | Activity (Splenocyte [1]) | Activity (Splenocyte [2]) | inhibition at 90 µM [3] | inhibition at 30 µM [4] | other results |
| --- | --- | --- | --- | --- | --- |
| Cc1cc(C)nc(NC(=O)CCc2cn(Cc3ccc(Cl)cc3)c3ccc(Cl)cc23)c1 | inactive | inactive |  |  |  |
| Cc1cc(C)nc(NC(=O)CCc2c[nH]c3ccccc23)c1 |  |  | 76% | 22% |  |
| O=C(CCc1cn(Cc2ccc(Cl)cc2)c2ccc(Cl)cc12)NCc1cccnc1 | inactive | inactive |  |  |  |
| Cn1cc(CCC(=O)Nc2ccncc2)c2cc(Cl)ccc21 | inactive | inactive |  |  |  |
| Cc1cc(C)nc(NC(=O)CCc2cn(Cc3ccccc3)c3ccccc23)c1 | inactive | inactive |  |  |  |
| O=C(CCc1cn(Cc2ccc(Cl)cc2)c2ccccc12)NCc1cccnc1 |  |  | 55% | 27% |  |
| Cn1cc(CCC(=O)NCc2cccnc2)c2cc(Cl)ccc21 |  |  | 37% | 22% |  |
| O=C(CCc1cn(Cc2ccccc2)c2ccccc12)Nc1ccncc1 | inactive | inactive |  |  |  |
| O=C(CCc1cn(Cc2ccccc2)c2ccccc12)NCc1cccnc1 |  |  | 38% | 20% |  |
| O=C(CCc1c[nH]c2ccccc12)NCc1cccnc1 |  |  | 38% | 38% |  |
| O=C(CCc1c[nH]c2ccccc12)Nc1ccncc1 | inactive | inactive |  |  |  |
| Cc1cc(C)nc(NC(=O)CCc2cn(Cc3ccc(Cl)cc3)c3ccccc23)c1 | inactive | inactive |  |  |  |
| O=C(CCc1cn(Cc2ccc(Cl)cc2)c2ccccc12)Nc1ccncc1 |  |  | 87% | 19% | IC50 (Splenocyte [5]): 17 µM; Cell viability [6]: 95%; IC50 [7]: 25 µM; Inhibition (Mus musculus): 69% |
